Assay [1] concerns the target Fibroblast growth factor receptor 4 (Homo sapiens) (UniProt P22455). Put plainly: Inhibition of FGFR4 (unknown origin) at 1000 nM relative to control. An outline of the steps: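 Purified recombinant kinase domains run in ELISA on precoated poly(Glu,Tyr) 4:1 (20 µg/mL) with 10 µM ATP in 50 mM HEPES pH 7.4, 50 mM MgCl2, 0.5 mM MnCl2, 0.2 mM Na3VO4, 1 mM DTT; 1% DMSO control; 60 min at 37 °C. Phosphotyrosine read by PY99 antibody, HRP anti-mouse IgG, OPD/H2O2 at 490 nm; inhibition = [1−A490/A490control]×100%; two separate experiments.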

For a further assay, the system named is SNU-16. Put plainly: Antiproliferative activity against FGFR2 amplified human SNU16 cells after 72 hrs by CCK8 assay. In kind it is functional, cell-based. The conditions noted are these: SNU-16, 72 h. Summed up:
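Cells seeded at low density in growth medium and compounds added the next day. Incubated 72 h, then proliferation read by sulforhodamine B, MTT or CCK-8. IC50 obtained by four-parameter concentration-response curve fitting.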
A general note: Formazan colour is commonly taken as a measure of viable cells.

One molecule from ChEMBL document CHEMBL4411287, “Discovery and optimization of a series of 3-substituted indazole derivatives as multi-target kinase inhibitors for the treatment of lung squamous cell carcinoma” (Eur J Med Chem, 2019) can be followed below.

Sequence of Fibroblast growth factor receptor 4 (Homo sapiens) (P22455 22-802 limits assumed): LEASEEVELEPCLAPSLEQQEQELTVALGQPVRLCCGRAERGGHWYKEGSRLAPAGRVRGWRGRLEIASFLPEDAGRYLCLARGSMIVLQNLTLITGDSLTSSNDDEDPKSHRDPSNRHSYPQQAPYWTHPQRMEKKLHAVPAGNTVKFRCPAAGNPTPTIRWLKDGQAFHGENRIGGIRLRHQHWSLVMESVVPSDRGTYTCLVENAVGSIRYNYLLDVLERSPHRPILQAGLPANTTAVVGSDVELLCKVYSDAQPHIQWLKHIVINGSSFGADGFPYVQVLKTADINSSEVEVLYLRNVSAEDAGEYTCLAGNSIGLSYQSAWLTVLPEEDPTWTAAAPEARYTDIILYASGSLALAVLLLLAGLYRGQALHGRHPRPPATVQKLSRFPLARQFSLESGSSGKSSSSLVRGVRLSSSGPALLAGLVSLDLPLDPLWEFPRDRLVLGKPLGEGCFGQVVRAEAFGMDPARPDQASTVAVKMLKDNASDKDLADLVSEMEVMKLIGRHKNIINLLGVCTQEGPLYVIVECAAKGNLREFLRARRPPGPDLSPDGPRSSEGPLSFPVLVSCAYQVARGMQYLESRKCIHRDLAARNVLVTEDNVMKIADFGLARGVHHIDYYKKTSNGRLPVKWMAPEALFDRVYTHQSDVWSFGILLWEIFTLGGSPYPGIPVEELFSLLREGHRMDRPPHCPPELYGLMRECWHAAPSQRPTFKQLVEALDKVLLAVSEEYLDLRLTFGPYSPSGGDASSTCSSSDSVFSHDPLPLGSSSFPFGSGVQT

One may read the inhibition as the relative decrease from the control value, in per cent. For orientation: IC50 means the concentration that gives 50% inhibition. Low readings indicate higher potency, high ones lower potency. Regarding `Cc1ccc(C(=O)Nc2cccc(C(F)(F)F)c2)cc1-c1ccc2c(-c3cnn(C4CC4)c3)n[nH]c2c1`, in assay [1], the inhibition came out at 72.4%. Besides, the IC50 in the assay on SNU-16 was determined as 93.4 nM.
